Calls of active or inactive are those of the source. The rule behind the calls is not given here.
Experiments:
PC-12 [1] = assay: Inhibition of manganese ion-induced apoptosis in PC12 cells assessesed as suppression of DNA fragmentation upto 20 uM; format: functional, cell-based
Procedure, shortened: (§1)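 PC12 cells (2·10⁷) preincubated with test agent at 10 and 20 μM for 30 min at 37 °C in DMEM plus 5% FBS. MnCl₂ then added to 0.25 mM and incubation continued 20 h at 37 °C. Soluble DNA extracted, run on agarose gels, laddering visualized on UV transilluminator.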

PC-12 [2] = assay: Toxicity in PC12 cells assessed by measuring DNA fragmentation upto 20 uM; format: cell-based, Homo sapiens
Procedure, shortened: (§2)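 PC12 cells (2·10⁷) exposed to agent at 10 and 20 μM in DMEM with 5% FBS at 37 °C, 30 min preincubation, then 20 h further incubation with no MnCl₂ added. Apoptosis judged by DNA laddering: soluble DNA extracted, agarose gel electrophoresis, UV transilluminator visualization.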

PC-12 [3] = assay: Inhibition of manganese ion-induced apoptosis in PC12 cells assessesed as suppression of DNA fragmentation at 10 uM; format: functional; conditions: Rattus norvegicus; procedure, shortened: as §1
PC-12 [4] = assay: Toxicity in PC12 cells assessed by measuring DNA fragmentation at 10 uM; format: cell-based, Homo sapiens; conditions: pc-12, 10 µM; procedure, shortened: as §2

Compound | Activity (PC-12 [1]) | Activity (PC-12 [2]) | inhibition at 10 µM (PC-12 [3]) [%] | Activity (PC-12 [4])
COC(=O)CCCCCC[C@@H]1C(=O)C=C[C@H]1CCCCCCc1ccc(C)cc1 | inactive | Non-toxic | – | –
COC(=O)CCCCCC[C@H]1C=CC(=O)/C1=C/CCCCCc1ccc(C)cc1 | – | Non-toxic | 50 | –
CCCCCCCC[C@@H]1C=CC(=O)/C1=C/CCCCCC(=O)OC | – | – | 50 | –
COC(=O)CCCCC/C=C1/C(=O)C=C[C@H]1CCCCCCc1ccc(C)cc1 | – | – | 50 | Toxic
CCCCC/C=C/C=C1/C(=O)C=CC1C/C=C\CCCC(=O)O (stereo unspecified) | inactive | – | – | Toxic
COC(=O)CCCCCC[C@H]1C=CC(=O)/C1=C/CCCCOc1ccc(Br)cc1 | – | Non-toxic | < 50 | –
COC(=O)CCCCC/C=C1\CC=CC1=O | inactive | Non-toxic | – | –
COC(=O)CCCCC/C=C1/C(=O)CC[C@H]1CCCCCCc1ccc(C)cc1 | inactive | Non-toxic | – | –
CCCCC[C@H](O)/C=C/[C@H]1C=CC(=O)/C1=C/CCCCCC(=O)OC | inactive | – | – | Toxic
COC(=O)CCCCCC[C@@H]1C=CC(=O)/C1=C/CCCCOc1ccc(Br)cc1 | inactive | – | – | Toxic
CCCCCCC/C=C1/C(=O)C=C[C@@H]1CCCCCCC(=O)OC | – | Non-toxic | 50 | –

From ChEMBL document CHEMBL1139789, “Synthesis of neuroprotective cyclopentenone prostaglandin analogs: suppression of manganese-induced apoptosis of PC12 cells” (Bioorg Med Chem Lett, 2007)
